This note sets out measurements from ChEMBL document CHEMBL5230161, “Exploring structural effects in a new class of NRF2 inhibitors” (RSC Med Chem, 2023).

By inhibition is commonly meant the share of the control response that was lost under treatment. Broadly, the solubility is how much of the substance goes into solution per volume.

The target in series [1] is T1, Nuclear factor erythroid 2-related factor 2 (Homo sapiens) (UniProt Q16236).
T1 sequence (whole entry): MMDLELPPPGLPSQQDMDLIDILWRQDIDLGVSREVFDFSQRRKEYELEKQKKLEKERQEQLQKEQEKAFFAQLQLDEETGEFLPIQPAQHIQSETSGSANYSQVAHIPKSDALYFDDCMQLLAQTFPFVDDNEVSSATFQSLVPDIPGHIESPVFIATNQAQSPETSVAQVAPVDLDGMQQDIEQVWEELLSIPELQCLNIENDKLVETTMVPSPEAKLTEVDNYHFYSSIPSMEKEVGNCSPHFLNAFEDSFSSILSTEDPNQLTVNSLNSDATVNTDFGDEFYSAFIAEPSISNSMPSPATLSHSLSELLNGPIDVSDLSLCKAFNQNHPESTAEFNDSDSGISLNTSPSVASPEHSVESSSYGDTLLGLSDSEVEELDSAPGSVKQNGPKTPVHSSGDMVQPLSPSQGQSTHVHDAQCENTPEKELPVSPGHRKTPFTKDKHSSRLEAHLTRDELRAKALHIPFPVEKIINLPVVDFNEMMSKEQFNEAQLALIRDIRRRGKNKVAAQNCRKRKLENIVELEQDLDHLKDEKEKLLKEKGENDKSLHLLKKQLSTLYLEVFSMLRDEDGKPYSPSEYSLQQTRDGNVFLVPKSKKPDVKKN
Nature of the series: Activation of Nrf2 (unknown origin) assessed as cellular activity. Details: concentration or dose not given beside the values. The settings on record: filed as activator.

The subject of series [2] is MCF7. Nature of the series: Inhibition of NRF2/ARE (unknown origin) transfected in human MCF7 cells assessed as cellular activity preincubated with compound for 1 hrs followed by tBHQ addition and measured after 24 hrs by steady-glo luciferase assay relative to control. The class given is cell-based. The following applies: time 25.0 hrs, dose or concentration not given here. Details: concentration or dose not given beside the values.

Series [3] deals with A549. The experiment in a line: Antiproliferative activity against human A549 cells assessed as inhibition of cell growth incubated for 72 hrs by MTT assay. The class given is functional. Details: scale not given: the % may be the effect or the level left. The method in brief: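 A549 human lung cancer cells exposed to a single 5 μmol L⁻¹ dose for 72 h; viability read by MTT assay.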
(In general: Tetrazolium dyes change colour on reduction, which living cells bring about.)

Series [4] in a line: Solubility of the compound in pH 7.4 PBS buffer. The class given is physicochemical.
Series [5] concerns A549. Nature of the series: Induction of cell cycle arrest in human A549 cells assessed as accumulation of cells at G2/M phase at 10 uM incubated for 24 hrs by PI staining based flow cytometric analysis. The class given is functional. The method in brief:
(§1)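 A549 or H460 cells synchronized in low-serum medium 12 h, then inhibitor 24 h; propidium iodide staining, flow cytometry, univariate cell-cycle model (Watson pragmatic, G0/1 and G2/M peak constraints); % of total cells as mean ± SE, n = 2-3 independent experiments.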
For orientation: Flow cytometry measures light scatter and fluorescence of single cells or particles in a stream.

The next series concerns NCI-H460. The experiment in a line: Induction of cell cycle arrest in human NCI-H460 cells assessed as accumulation of cells at G2/M phase at 10 uM incubated for 24 hrs by PI staining based flow cytometric analysis. Type of series: functional. An outline of the steps:
as §1

The test system of series [6] is A549. Nature of the series: Inhibition of cell migration in human A549 cells at 10 uM incubated for 24 hrs by DAPI staining based transwell migration assay relative to control. Type of series: functional. An outline of the steps:
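Transwell migration of A549 cells seeded in serum-free medium with DMSO vehicle or compound (1, 5, 10 μmol L⁻¹) in top chamber; bottom medium with compound and 5% FBS chemoattractant; 24 h, filters fixed, unmigrated cells removed, DAPI stain, 9 fields imaged per insert; two inserts per condition, n = 2-3; one- or two-way ANOVA vs vehicle.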

Series [7] relates to MCF7. Nature of the series: Inhibition of NRF2/ARE (unknown origin) transfected in human MCF7 cells assessed as cellular activity measured before deprotection of compound preincubated with compound for 1 hrs followed by tBHQ addition and measured after 24 hrs by steady-glo luciferase assay relative to control. Type of series: cell-based. The following applies: time 25.0 hrs, dose or concentration not given here.

Series [8] concerns the target T1, Nuclear factor erythroid 2-related factor 2 (Homo sapiens). The experiment in a line: Activation of Nrf2 (unknown origin) assessed as cellular activity measured before deprotection of compound. The settings on record: filed as activator.

SMILES strings stand for the structures. In brackets after ≈: the same amount, converted by molar mass. Activity calls are given as the source filed them. No cut-off for these calls is given here.

`Cc1cc(C)cc(Nc2nc(C)c(-c3ccccc3)cc2C(N)=O)c1`: the Activity in series [1] was -18.1%. In the case of `COc1ccc(-c2cnc(Nc3cc(C)cc(C)c3)c(C#N)c2)cc1`, the Activity in [1] is -1.5%. For the compound `Cc1cc(C)cc(Nc2ncc(-c3ccccc3)nc2C#N)c1`, the Activity in series [1] is -7.8%.

For `Cc1ccc(C)c(Nc2nc(C)c(-c3ccccc3)cc2C#N)c1`, the inhibition in the series with MCF7 [2] is 51%. In the case of `CC(=O)N(c1cc(C)cc(C)c1)c1nc(C)c(-c2ccccc2)cc1C#N`, the inhibition in the series on MCF7 [2] came out at 12.5%.

With `Cc1ccnc(Nc2nccc(-c3ccccc3)c2C#N)c1`, the inhibition with MCF7 [2] turned out to be 35.4%.

With `Cc1cc(C)cc(Nc2ncc(-c3ccncc3)cc2C#N)c1`, the Activity in series [1] is -42.8%.

With `Cc1cc(C)cc(Nc2ncc(-c3cccc(O[Si](C)(C)C(C)(C)C)c3)cc2C#N)c1`, in the series on MCF7 [2], the inhibition came to 12.6%. Take `COc1ccnc(Nc2ncc(-c3ccccc3)cc2C#N)c1`: the inhibition in the series on MCF7 [2] came to 39.7%. For `Cc1ccc(-c2cnc(Nc3cc(C)cc(C)c3)c(C#N)c2)cc1`, the Activity in series [1] is -29.6%. As to `N#Cc1cc(-c2ccccc2)cnc1Nc1ccc(Cl)nn1`, the Activity in [1] is -131%. Turning to `Cc1cc(C)cc(Nc2ncc(-c3cccc(Cl)c3)cc2C#N)c1`, the inhibition with MCF7 [2] is 18.2%. Consider `Cc1nc(Nc2cccc(I)c2)c(C#N)cc1-c1ccccc1`, for which, in the series on MCF7 [2], the inhibition stood at 51.8%. In the series on A549 [3], the Activity was determined as 26.6%. As to `Cc1cc(C)cc(Nc2ncc(-c3cccnc3)cc2C#N)c1`, the Activity in [1] is -8.7%.

Turning to `COc1ccnc(Nc2nccc(-c3ccccc3)c2C#N)c1`, the Activity in [1] was -4.5%. With `N#Cc1cc(-c2ccccc2)cnc1Nc1cnccn1`, the inhibition in the series on MCF7 [2] came out at 28.3%. As for `COc1cc(Nc2ncc(-c3ccccc3)nc2C#N)cc(OC)c1`, in series [1], the Activity was -66%. The same measure, in the same setting: in the case of `N#Cc1cc(-c2ccccc2)cnc1Nc1cc(C2CC2)ccn1` it was -23.6%; in that of `Cc1cc(C)cc(Nc2nc3ncccc3cc2C#N)c1`, -42.7%. For the compound `N#Cc1cc(-c2ccccc2)cnc1Nc1ccccn1`, the inhibition with MCF7 [2] is 25.5%.

Regarding `CC(C)(C)[Si](C)(C)OCc1ccnc(Nc2ncc(-c3ccccc3)cc2C#N)c1`, the inhibition in the series with MCF7 [2] was 43.3%.

For `Cc1cc(Nc2ncc(-c3ccccc3)cc2C#N)ccn1`, the Activity in [1] was -20.3%. For the compound `Cc1cc(Nc2nc(C)c(-c3ccccc3)cc2C#N)cc(C)c1Br`, the inhibition in the series with MCF7 [2] is 25.7%.

Regarding `Cc1cc(C)cc(N(C)c2nc(C)c(-c3ccccc3)cc2C#N)c1`, in the series with MCF7 [2], the inhibition was 21.9%. With `Cc1cccc(Nc2ncc(-c3ccccc3)cc2C#N)n1`, the Activity in series [1] is -13.8%. `Cc1cc(C)cc(Nc2nc(C)ccc2C#N)c1`: the inhibition in the series on MCF7 [2] came out at 6.1%.

In the case of `N#Cc1c(-c2ccccc2)ccnc1Nc1cc(Br)ccn1`, the inhibition in the series on MCF7 [2] was found to be 7.5%. The same measure, in the same setting: in the case of `CCc1ccnc(Nc2ncc(-c3ccccc3)cc2C#N)c1` it was 42.3%.

For the compound `N#Cc1cc(-c2ccccc2)cnc1Nc1cc(C(F)(F)F)ccn1`, the inhibition in the series on MCF7 [2] came to 55.3%. Regarding `Cc1cc(Nc2nc(C)c(-c3ccccc3)cc2C#N)cc(C)c1C`, in the series with MCF7 [2], the inhibition was determined as 37.2%.

Regarding `Cc1nc(Nc2cc(Cl)cc(Cl)c2)c(C#N)cc1-c1ccccc1`, the inhibition in the series on MCF7 [2] was 15.7%. As to `Cc1cc(C)cc(Nc2ncc(-c3ccc(Cl)cc3)cc2C#N)c1`, the Activity in series [1] is -4.9%. Same read-out and setting: in the case of `Cc1cc(C)cc(Nc2nc(C)c(C(C)C)cc2C#N)c1` it was -6.3%.

In the case of `Cc1cc(C)nc(Nc2ncc(-c3ccccc3)cc2C#N)c1`, the inhibition in the series with MCF7 [2] came out at 20%. With `Cc1cccc(Nc2nc(C)c(-c3ccccc3)cc2C#N)c1`, the inhibition with MCF7 [2] came out at 40.9%. For `Cc1cc(C)cc(Nc2nc(C)c(-c3ccccc3)cc2C#N)c1`, the inhibition in the series with MCF7 [2] stood at 54.6%. The compound further had a solubility in series [4] of 3 µM (≈ 0.94 µg/mL). Further, in the series with A549 [3], the Activity is given as 9.8%. The outcome with A549 [5] and in the series with NCI-H460 was Active. For the same compound, testing at 10 µM in the series on A549 [6] gave an inhibition of 65%. `Cc1cc(N)cc(Nc2nc3ccccc3cc2C#N)c1`: the Activity in series [1] is -9.5%. As for `Cc1cc(C)cc(Nc2nccc(-c3ccccc3)c2C#N)c1`, the inhibition with MCF7 [2] amounted to 39%. With `Cc1nc(Nc2cccc(C(C)O)c2)c(C#N)cc1-c1ccccc1` (centres undefined), the inhibition stood at 5.2% with MCF7 [2] and 26% with MCF7 [7].

For `Cc1cc(C)cc(Nc2nc(C)c(-c3cccc(Cl)c3)cc2C#N)c1`, the inhibition with MCF7 [2] amounted to 49.2%.

With `Cc1nc(Nc2cccc(CO)c2)c(C#N)cc1-c1ccccc1`, in the series on MCF7 [2], the inhibition came out at 16.7%. On to `N#Cc1c(-c2ccccc2)ccnc1Nc1ccccn1`, for which the Activity in series [1] was -78.1%. On the same count and under the same terms, as for `CCOC(=O)c1ccnc(Nc2ncc(-c3ccccc3)cc2C#N)c1`, the figure is -0.1%. For `Cc1cncc(Nc2ncc(-c3ccccc3)cc2C#N)n1`, the inhibition in the series with MCF7 [2] is 13.2%. For the compound `Cc1cc(C)cc(Nc2nc(-c3ccccc3)ccc2C#N)c1`, the inhibition in the series with MCF7 [2] was found to be 3.7%. Turning to `Cc1cc(C)cc(Cc2ncc(-c3ccccc3)cc2C#N)c1`, the Activity in series [1] was -33.9%. Consider `COc1cc(OC)cc(-c2cnc(Nc3cc(C)cc(C)c3)c(C#N)c2)c1`, for which, in series [1], the Activity is -23.3%. In the case of `Cc1cc(C)cc(Nc2ncc(-c3cc(C)cc(C)c3)cc2C#N)c1`, in the series on MCF7 [2], the inhibition worked out at 25.1%. Take `CCCc1nc(Nc2cc(C)cc(C)c2)c(C#N)cc1-c1ccccc1`: the Activity in series [1] was -11.8%. In the case of `Cc1nc(C)nc(Nc2ncc(-c3ccccc3)cc2C#N)n1`, in the series with MCF7 [2], the inhibition stood at 9.6%.

For the compound `Cc1cc(C)cc(Nc2ncc(-c3ccccc3Cl)cc2C#N)c1`, in the series with MCF7 [2], the inhibition turned out to be 32.9%. On to `Cc1cncc(Nc2ncc(-c3ccccc3)cc2C#N)c1`, for which the inhibition in the series on MCF7 [2] was 25.3%.

`Cc1nc(Nc2cccc(C(C)C)c2)c(C#N)cc1-c1ccccc1`: in the series with MCF7 [2], the inhibition stood at 55.2%. In addition, the solubility in series [4] worked out at 0.9 µM (≈ 0.295 µg/mL). Regarding `Cc1nc(Nc2cc(Br)cc(Br)c2)c(C#N)cc1-c1ccccc1`, the inhibition in the series on MCF7 [2] turned out to be 7.7%. Turning to `Cc1cc(Nc2ncc(-c3ccccc3)cc2C#N)nc(C)n1`, in series [1], the Activity is -33.9%. In the case of `Cc1cc(C)nc(Nc2ncc(-c3ccccc3)cc2C#N)n1`, the inhibition with MCF7 [2] was determined as 11.2%. Regarding `N#Cc1c(-c2ccccc2)ccnc1Nc1cc(CO)ccn1`, the Activity was -31.8% in series [1] and -4.65% in series [8]. With `Cc1cc(C)cc(Nc2nc3ccccc3cc2C#N)c1`, the inhibition with MCF7 [2] was determined as 21.2%. In the case of `Cc1cc(Nc2ncc(-c3ccccc3)cc2C#N)cc(C)c1C`, the Activity in series [1] is -32.3%. The same measure, in the same setting: in the case of `Cc1cc(C)cc(Oc2ncc(-c3ccccc3)cc2C#N)c1` it was -45.4%. Consider `Cc1cc(C)cc(Nc2ncc(-c3cc(Cl)cc(Cl)c3)cc2C#N)c1`, for which, in the series with MCF7 [2], the inhibition worked out at 2.9%.

Turning to `Cc1cc(Br)cc(Nc2nc(C)c(-c3ccccc3)cc2C#N)c1`, the inhibition in the series with MCF7 [2] turned out to be 58.4%. Besides, the Activity with A549 [3] came out at 35.3%.

As to `Cc1cc(C)cc(Nc2ncc(-c3ccccc3)cc2C#N)c1`, the inhibition in the series with MCF7 [2] was determined as 38.4%. This compound also came in with a solubility in series [4] of 4 µM (≈ 1.2 µg/mL).
